Test results as given in ChEMBL document CHEMBL3616400, “Design, Synthesis, and Evaluation of Triazole Derivatives That Induce Nrf2 Dependent Gene Products and Inhibit the Keap1-Nrf2 Protein-Protein Interaction” (J Med Chem, 2015).

Assays:
[1] = biological target: T1, Nuclear factor erythroid 2-related factor 2 (Mus musculus) (UniProt Q60795); assay: Activation of Nrf2 in mouse Hepa1c1c7 cells assessed as induction of NQO1 production at 10 uM after 24 hrs by MTT colorimetric assay relative to control; format: cell-based
T1 sequence (whole entry): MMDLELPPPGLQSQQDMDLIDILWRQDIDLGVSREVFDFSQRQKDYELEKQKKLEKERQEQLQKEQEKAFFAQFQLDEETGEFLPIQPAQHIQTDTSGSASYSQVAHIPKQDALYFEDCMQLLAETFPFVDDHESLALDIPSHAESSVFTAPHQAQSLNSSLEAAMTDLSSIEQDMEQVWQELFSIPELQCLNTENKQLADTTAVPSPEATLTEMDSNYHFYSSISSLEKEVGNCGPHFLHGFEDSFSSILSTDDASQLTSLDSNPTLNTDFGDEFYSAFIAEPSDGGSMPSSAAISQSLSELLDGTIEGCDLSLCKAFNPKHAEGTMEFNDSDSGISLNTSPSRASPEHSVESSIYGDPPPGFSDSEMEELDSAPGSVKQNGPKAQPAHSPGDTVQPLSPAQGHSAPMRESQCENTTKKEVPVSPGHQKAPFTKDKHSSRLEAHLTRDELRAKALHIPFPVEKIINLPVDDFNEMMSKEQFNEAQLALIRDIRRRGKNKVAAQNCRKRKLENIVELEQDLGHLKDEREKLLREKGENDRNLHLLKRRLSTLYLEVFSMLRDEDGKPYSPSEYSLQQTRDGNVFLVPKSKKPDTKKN
In short: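 Hepa1c1c7 mouse hepatoma cells treated at a fixed 10 µM for 24 h. NQO1 enzyme activity read by colorimetric induction assay and expressed as fold induction over control.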

[2] = biological target: Keap1/Nrf2 (Homo sapiens) (UniProt Q16236+Q14145); assay: Inhibition of kelch domain of Keap1 (unknown origin) interaction to high affinity ETGE motif from Nrf2 unknown origin) at 100 uM by fluorescence polarization assay; format: protein assay
Keap1/Nrf2 (Homo sapiens), sequence (Q14145 whole entry, looked up, the tested form may be a part): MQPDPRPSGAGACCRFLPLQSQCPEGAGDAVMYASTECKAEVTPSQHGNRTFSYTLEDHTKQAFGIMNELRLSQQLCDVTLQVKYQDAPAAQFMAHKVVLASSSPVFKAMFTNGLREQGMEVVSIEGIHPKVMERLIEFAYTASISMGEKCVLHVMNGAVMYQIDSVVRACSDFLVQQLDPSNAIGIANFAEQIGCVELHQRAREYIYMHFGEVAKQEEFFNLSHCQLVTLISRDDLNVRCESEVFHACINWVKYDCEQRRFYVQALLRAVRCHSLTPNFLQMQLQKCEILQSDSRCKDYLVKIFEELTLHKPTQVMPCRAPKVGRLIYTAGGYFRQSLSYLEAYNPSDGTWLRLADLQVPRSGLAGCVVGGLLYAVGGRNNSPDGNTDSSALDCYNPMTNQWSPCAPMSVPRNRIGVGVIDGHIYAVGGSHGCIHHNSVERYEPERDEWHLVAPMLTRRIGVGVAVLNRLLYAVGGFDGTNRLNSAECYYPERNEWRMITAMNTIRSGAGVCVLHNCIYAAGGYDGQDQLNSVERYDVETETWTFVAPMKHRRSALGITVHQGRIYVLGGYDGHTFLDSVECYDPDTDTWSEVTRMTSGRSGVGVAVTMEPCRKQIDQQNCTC
Keap1/Nrf2 (Homo sapiens), sequence (Q16236 whole entry, looked up, the tested form may be a part): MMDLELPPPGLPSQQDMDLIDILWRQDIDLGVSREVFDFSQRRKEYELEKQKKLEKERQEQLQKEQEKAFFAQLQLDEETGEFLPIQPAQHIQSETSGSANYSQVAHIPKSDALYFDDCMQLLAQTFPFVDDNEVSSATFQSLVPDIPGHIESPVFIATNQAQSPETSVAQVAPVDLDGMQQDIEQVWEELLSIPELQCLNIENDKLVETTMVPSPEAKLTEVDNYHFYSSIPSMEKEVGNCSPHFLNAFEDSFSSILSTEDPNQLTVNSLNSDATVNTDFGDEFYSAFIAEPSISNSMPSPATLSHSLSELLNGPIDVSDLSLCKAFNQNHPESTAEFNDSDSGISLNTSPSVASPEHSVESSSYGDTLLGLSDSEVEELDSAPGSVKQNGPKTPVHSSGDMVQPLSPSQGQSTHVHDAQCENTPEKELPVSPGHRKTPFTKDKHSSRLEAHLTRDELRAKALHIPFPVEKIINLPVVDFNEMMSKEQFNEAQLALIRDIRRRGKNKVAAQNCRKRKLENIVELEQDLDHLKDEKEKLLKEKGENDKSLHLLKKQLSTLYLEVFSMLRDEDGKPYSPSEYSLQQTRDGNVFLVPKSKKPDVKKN
In short: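 Fluorescence polarization competition. Keap1 Kelch domain with fluorescein-labelled ETGE peptide FITC-β-DEETGEF-OH (β = β-alanine). Displacement measured with a fixed 100 µM inhibitor; percent inhibition reported.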

[3] = biological target: T1, Nuclear factor erythroid 2-related factor 2 (Mus musculus); assay: Activation of Nrf2 in mouse Hepa1c1c7 cells assessed as concentration required to 2 fold induction of NQO1 production after 24 hrs by MTT colorimetric assay; format: cell-based
In short: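 Hepa1c1c7 mouse hepatoma cells exposed to a concentration range for 24 h. NQO1 enzymatic activity measured by colorimetric induction assay. Value reported as CD, the concentration giving a two-fold increase in NQO1 activity.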

Keap1/Nrf2 = Keap1/Nrf2 (Homo sapiens, UniProt Q14145); assay: Inhibition of kelch domain of Keap1 (unknown origin) interaction to high affinity ETGE motif from Nrf2 by fluorescence polarization assay; format: protein assay
Keap1/Nrf2, sequence (Q16236 whole entry, the tested form may be a part): as the sequence (Q16236 whole entry, looked up, the tested form may be a part) above
Keap1/Nrf2, sequence (Q14145 whole entry, the tested form may be a part): as the sequence (Q14145 whole entry, looked up, the tested form may be a part) above
In short: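 Competitive fluorescence polarization, dose-response format. Keap1 Kelch domain with fluorescein-labelled Nrf2 ETGE peptide FITC-β-DEETGEF-OH. EC50 derived from dose-response curves.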

fold change (FC) [1]	inhibition [2]	CD [3]	EC50 (Keap1/Nrf2)	SMILES
0.85	63.8%	–	–	O=C(O)c1cccc(-c2cn(-c3cccc([N+](=O)[O-])c3)nn2)c1
0.79	–	–	–	NC(=O)c1ccc(-c2cn(-c3cccc(C(=O)O)c3)nn2)cc1
0.89	83.8%	–	–	O=C(O)c1ccc(-c2cn(-c3ccc([N+](=O)[O-])cc3)nn2)cc1
2.08	64.5%	–	–	NC(=O)c1ccc(-n2cc(-c3cccc([N+](=O)[O-])c3)nn2)cc1
0.81	70.7%	–	–	NC(=O)c1cccc(-c2cn(-c3ccc(C(=O)O)cc3)nn2)c1
0.86	82.3%	–	–	O=C(O)c1cccc(-c2cn(-c3cccc(C(=O)O)c3)nn2)c1
0.95	15.4%	–	–	NC(=O)c1cccc(-n2cc(-c3ccc(C(=O)O)cc3)nn2)c1
–	65.3%	–	–	NC(=O)c1cccc(-c2cn(-c3cccc(C(N)=O)c3)nn2)c1
1.02	43.7%	–	–	NC(=O)c1ccc(-c2cn(-c3cccc(C(N)=O)c3)nn2)cc1
1	72.6%	–	–	O=[N+]([O-])c1ccc(-c2cn(-c3ccc([N+](=O)[O-])cc3)nn2)cc1
0.98	–	–	–	NC(=O)c1ccc(-c2cn(-c3ccc(C(N)=O)cc3)nn2)cc1
1.05	48%	–	–	NC(=O)c1cccc(-c2cn(-c3ccc([N+](=O)[O-])cc3)nn2)c1
1.07	96.3%	–	–	NC(=O)c1cccc(-n2cc(-c3cccc(C(=O)O)c3)nn2)c1
0.98	52.8%	–	–	N#Cc1cccc(-c2cn(-c3ccc(C(=O)O)cc3)nn2)c1
0.98	62.2%	–	–	NC(=O)c1cccc(-n2cc(-c3ccc([N+](=O)[O-])cc3)nn2)c1
–	39.4%	–	–	O=C(O)c1ccc(-n2cc(-c3cccc([N+](=O)[O-])c3)nn2)cc1

fold change (FC) [1]	inhibition [2]	CD [3]	EC50 (Keap1/Nrf2)	SMILES
1.81	46.5%	–	–	O=[N+]([O-])c1ccc(-c2cn(-c3cccc([N+](=O)[O-])c3)nn2)cc1
0.9	77.3%	–	–	O=C(O)c1ccc(-c2cn(-c3ccc(C(=O)O)cc3)nn2)cc1
1.02	–	–	–	NC(=O)c1ccc(-c2cn(-c3ccc([N+](=O)[O-])cc3)nn2)cc1
0.86	76.5%	–	–	NC(=O)c1ccc(-n2cc(-c3ccc(C(=O)O)cc3)nn2)cc1
0.71	78.6%	–	–	NC(=O)c1cccc(-c2cn(-c3cccc(C(=O)O)c3)nn2)c1
0.79	–	–	–	NC(=O)c1ccc(-c2cn(-c3ccc(C(=O)O)cc3)nn2)cc1
0.91	87.6%	–	–	NC(=O)c1ccc(-n2cc(-c3cccc(C(=O)O)c3)nn2)cc1
1.33	2.34%	–	–	NC(=O)c1ccc(-c2cn(-c3cccc([N+](=O)[O-])c3)nn2)cc1
1.14	82.3%	–	–	O=C(O)c1cccc(-c2cn(-c3ccc([N+](=O)[O-])cc3)nn2)c1
0.47	89.6%	–	–	O=C(O)c1ccc(-c2cn(-c3cccc(C(=O)O)c3)nn2)cc1
0.66	61%	–	–	O=C(O)c1cccc(-n2cc(-c3ccc([N+](=O)[O-])cc3)nn2)c1
1	70%	–	–	O=C(O)c1ccc(-n2cc(-c3cccc(-c4nnn[nH]4)c3)nn2)cc1
0.99	81.3%	–	–	O=C(O)c1ccc(-n2cc(-c3ccc([N+](=O)[O-])cc3)nn2)cc1
1.06	87.5%	–	–	O=C(O)c1ccc(-c2cn(-c3cccc([N+](=O)[O-])c3)nn2)cc1
1.07	46.1%	–	–	NC(=O)c1ccc(-n2cc(-c3ccc([N+](=O)[O-])cc3)nn2)cc1

The remaining lines, values behind:

SMILES	fold change (FC) [1]	inhibition [2]	CD [3]	EC50 (Keap1/Nrf2)
O=[N+]([O-])c1cccc(-c2cn(-c3ccccc3)nn2)c1	1.95	66.9%	> 10 µM	20.6 µM
Ic1cccc(-n2cc(-c3cccc(-c4nnn[nH]4)c3)nn2)c1	1.03	51.5%	–	–
O=[N+]([O-])c1cccc(-n2cc(-c3cccc(-c4nnn[nH]4)c3)nn2)c1	1.75	71.1%	–	–
Cc1cccc(-n2cc(-c3cccc(C#N)c3)nn2)c1	1.69	49.7%	–	–
O=[N+]([O-])c1cccc(-c2cn(-c3ccc4c(c3)OCO4)nn2)c1	2.24	67.2%	–	15 µM
NC(=O)c1cccc(-n2cc(-c3cccc([N+](=O)[O-])c3)nn2)c1	2.09	65.3%	–	–
O=[N+]([O-])c1cccc(-c2cn(-c3cccc(F)c3)nn2)c1	2.27	42.6%	–	–
c1cc(-c2cn(-c3cccc(-c4nnn[nH]4)c3)nn2)cc(-c2nnn[nH]2)c1	0.84	13.7%	–	–
N#Cc1cccc(-c2cn(-c3cccc(C#N)c3)nn2)c1	1.92	58.8%	–	–
N#Cc1cccc(-c2cn(-c3cccc(I)c3)nn2)c1	1.53	21.9%	–	–
N#Cc1cccc(-n2cc(-c3cccc([N+](=O)[O-])c3)nn2)c1	2.33	36.8%	–	–
Cc1cccc(-n2cc(-c3cccc(-c4nnn[nH]4)c3)nn2)c1	0.88	30.4%	–	–
N#Cc1cccc(-c2cn(-c3cccc(Cl)c3)nn2)c1	2.39	19.9%	–	–
O=[N+]([O-])c1cccc(-c2cn(-c3cccc([N+](=O)[O-])c3)nn2)c1	2.3	81%	–	11.5 µM
O=[N+]([O-])c1cccc(-c2cn(-c3cccc(C(F)(F)F)c3)nn2)c1	2.54	66.9%	–	22.6 µM
Cc1c(-c2cnccn2)ssc1=S	–	–	10.2 µM	–
O=[N+]([O-])c1ccc(-n2cc(-c3cccc([N+](=O)[O-])c3)nn2)cc1	3.38	74.8%	–	–
CCOc1cccc(-n2cc(-c3cccc([N+](=O)[O-])c3)nn2)c1	2.48	69.3%	–	11.3 µM
CCOc1cccc(-n2cc(-c3cccc(-c4nnn[nH]4)c3)nn2)c1	1.31	39.6%	–	–
CCOc1cccc(-n2cc(-c3cccc(C#N)c3)nn2)c1	1.3	24.5%	–	–
N#Cc1cccc(-c2cn(-c3cccc([N+](=O)[O-])c3)nn2)c1	2.1	59.4%	–	–
Clc1cccc(-n2cc(-c3cccc(-c4nnn[nH]4)c3)nn2)c1	1.24	40.7%	–	–
CSc1cccc(-n2cc(-c3cccc([N+](=O)[O-])c3)nn2)c1	2.95	77.7%	–	38.5 µM
NC(=O)c1cccc(-c2cn(-c3cccc([N+](=O)[O-])c3)nn2)c1	2.06	32%	–	–
